Assay results reported in ChEMBL document CHEMBL2069298, “Putative mycobacterial efflux inhibitors from the seeds of Aframomum melegueta” (J Nat Prod, 2012).
In brackets after ≈: the same amount, converted by molar mass.

Legend:
[1] = test system: Mycolicibacterium smegmatis MC2 155; assay: Inhibition of Multidrug resistance efflux pump in Mycobacterium smegmatis str. MC2 155 ATCC 700084 assessed as reduction in isoniazid bromide MIC presence of test compound at 64 mg/L
Outline: (§1)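 Broth dilution in MHB with strain mc2 155 from blood agar. Modulator at half its MHB MIC was included in the medium while the antibiotic or EtBr was serially diluted. Inoculum 5 × 10^5 cfu/mL. MTT read-out after 72 h at 37 °C. Value is the fold change in MIC.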

[2] = test system: Mycolicibacterium smegmatis; assay: Antimicrobial activity against Mycobacterium smegmatis str. MC2 155 ATCC 700084 incubated for 72 hrs in 7H9 T medium supplemented with 10% Middlebrook ADC enrichment by MTT assay; assay type: functional; conditions: MC2 155 ATCC 700084, 72 h
Outline: (§2)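 M. smegmatis mc2 155 grown on Columbia blood agar with 5% horse blood at 37 °C. Compounds in DMSO, serially diluted in Mueller-Hinton broth or 7H9 T ADC. Inoculum set to McFarland 0.5, then 5 × 10^5 cfu/mL, mixed 1:1 with the dilutions. Read with MTT after 72 h at 37 °C. MIC is the lowest concentration inhibiting growth.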

[3] = test system: Mycolicibacterium smegmatis MC2 155; assay: Inhibition of Multidrug resistance efflux pump in Mycobacterium smegmatis str. MC2 155 ATCC 700084 assessed as fractional inhibitory concentration index in presence of rifampicin
Outline: (§3)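 Combination testing in MHB broth dilution against mc2 155. Either the modulator or the antibiotic (EtBr or rifampicin) was held in the medium while the partner was serially diluted. 5 × 10^5 cfu/mL inoculum, MTT read-out after 72 h at 37 °C. Fractional inhibitory concentration index derived from the combined MICs.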

[4] = test system: Mycolicibacterium smegmatis; assay: Antimicrobial activity against Mycobacterium smegmatis str. MC2 155 ATCC 700084 incubated for 72 hrs in Mueller-Hinton broth medium by MTT assay; assay type: functional; conditions: MC2 155 ATCC 700084, 72 h; outline: as §2
[5] = test system: Mycolicibacterium smegmatis MC2 155; assay: Inhibition of Multidrug resistance efflux pump in Mycobacterium smegmatis str. MC2 155 ATCC 700084 assessed as increase in normalized ethidium bromide fluorescence efflux at 0.5 MIC level by fluorimetric assay (reference value: 0.581 +/- 0.051 ratio)
Outline: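 Cells grown in 7H9 T ADC at 37 °C and loaded with 4 mg/L EtBr plus 256 mg/L verapamil. EtBr efflux followed fluorometrically in a microtiter plate with compounds at half their 7H9 T ADC MIC. Normalized fluorescence is the mean of the last 10 min of four assays, compared with the EtBr control.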

[6] = test system: Mycolicibacterium smegmatis MC2 155; assay: Inhibition of Multidrug resistance efflux pump in Mycobacterium smegmatis str. MC2 155 ATCC 700084 assessed as reduction in ethidium bromide MIC presence of test compound at 64 mg/L; outline: as §1
[7] = test system: Mycolicibacterium smegmatis MC2 155; assay: Inhibition of Multidrug resistance efflux pump in Mycobacterium smegmatis str. MC2 155 ATCC 700084 assessed as reduction in ciprofloxacin bromide MIC presence of test compound at 64 mg/L; outline: as §1
[8] = test system: Mycolicibacterium smegmatis MC2 155; assay: Inhibition of Multidrug resistance efflux pump in Mycobacterium smegmatis str. MC2 155 ATCC 700084 assessed as increase in relative ethidium bromide fluorescence accumulation at 0.5 MIC level by fluorimetric assay (reference value: 6057.1 +/- 508.6 RFU)
Outline: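 Cells grown in 7H9 T with 10% ADC at 37 °C. Compounds at half their 7H9 T ADC MIC, with 0.5 mg/L EtBr and 0.4% glucose at 37 °C. Fluorescence tracked in a microtiter plate until steady state. Relative fluorescence is the mean of the last 10 min of four assays, compared with the EtBr-only control.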

[9] = test system: Mycolicibacterium smegmatis MC2 155; assay: Inhibition of Multidrug resistance efflux pump in Mycobacterium smegmatis str. MC2 155 ATCC 700084 assessed as reduction in rifampicin bromide MIC presence of test compound at 64 mg/L; outline: as §1
[10] = test system: Mycolicibacterium smegmatis MC2 155; assay: Inhibition of Multidrug resistance efflux pump in Mycobacterium smegmatis str. MC2 155 ATCC 700084 assessed as fractional inhibitory concentration index in presence of ethidium bromide; outline: as §3
[11] = test system: Mycolicibacterium smegmatis MC2 155; assay: Inhibition of Multidrug resistance efflux pump in Mycobacterium smegmatis str. MC2 155 ATCC 700084 assessed as reduction in ethambutol bromide MIC presence of test compound at 64 mg/L; outline: as §1
[12] = test system: Mycolicibacterium smegmatis MC2 155; assay: Inhibition of Multidrug resistance efflux pump in Mycobacterium smegmatis str. MC2 155 ATCC 700084 assessed as reduction in rifampicin bromide MIC presence of test compound at 16 mg/L; outline: as §1
[13] = test system: Mycolicibacterium smegmatis MC2 155; assay: Inhibition of Multidrug resistance efflux pump in Mycobacterium smegmatis str. MC2 155 ATCC 700084 assessed as reduction in ethambutol bromide MIC presence of test compound at 16 mg/L; outline: as §1
[14] = test system: Mycolicibacterium smegmatis MC2 155; assay: Inhibition of Multidrug resistance efflux pump in Mycobacterium smegmatis str. MC2 155 ATCC 700084 assessed as reduction in ethidium bromide MIC presence of test compound at 16 mg/L; outline: as §1
[15] = test system: Mycolicibacterium smegmatis MC2 155; assay: Inhibition of Multidrug resistance efflux pump in Mycobacterium smegmatis str. MC2 155 ATCC 700084 assessed as reduction in isoniazid bromide MIC presence of test compound at 16 mg/L; outline: as §1
[16] = test system: Mycolicibacterium smegmatis MC2 155; assay: Inhibition of Multidrug resistance efflux pump in Mycobacterium smegmatis str. MC2 155 ATCC 700084 assessed as reduction in ciprofloxacin bromide MIC presence of test compound at 16 mg/L; outline: as §1
[17] = (§4) Inhibition of Multidrug resistance efflux pump in Mycobacterium smegmatis str. MC2 155 ATCC 700084 assessed as increase in normalized ethidium bromide fluorescence efflux at 0.5 MIC level by fluorimetric assay; parameters: species or system Mycolicibacterium smegmatis MC2 155
[18] = test system: Mycolicibacterium smegmatis MC2 155; assay: as §4
[19] = test system: Mycolicibacterium smegmatis MC2 155; assay: Inhibition of Multidrug resistance efflux pump in Mycobacterium smegmatis str. MC2 155 ATCC 700084 assessed as reduction in rifampicin bromide MIC presence of test compound at 32 mg/L; outline: as §1
[20] = test system: Mycolicibacterium smegmatis MC2 155; assay: Inhibition of Multidrug resistance efflux pump in Mycobacterium smegmatis str. MC2 155 ATCC 700084 assessed as reduction in ciprofloxacin bromide MIC presence of test compound at 32 mg/L; outline: as §1
[21] = test system: Mycolicibacterium smegmatis MC2 155; assay: Inhibition of Multidrug resistance efflux pump in Mycobacterium smegmatis str. MC2 155 ATCC 700084 assessed as reduction in isoniazid bromide MIC presence of test compound at 32 mg/L; outline: as §1
[22] = test system: Mycolicibacterium smegmatis MC2 155; assay: Inhibition of Multidrug resistance efflux pump in Mycobacterium smegmatis str. MC2 155 ATCC 700084 assessed as reduction in ethidium bromide MIC presence of test compound at 32 mg/L; outline: as §1
[23] = test system: Mycolicibacterium smegmatis MC2 155; assay: Inhibition of Multidrug resistance efflux pump in Mycobacterium smegmatis str. MC2 155 ATCC 700084 assessed as reduction in ethambutol bromide MIC presence of test compound at 32 mg/L; outline: as §1

SMILES	fold change (FC) [1]	MIC [2]	fractional inhibitory concentration index (FICI) [3]	MIC [4]	Ratio [5]	fold change (FC) [6]	fold change (FC) [7]	RFU [8]	fold change (FC) [9]	fractional inhibitory concentration index (FICI) [10]	fold change (FC) [11]	fold change (FC) [12]	fold change (FC) [13]	fold change (FC) [14]	fold change (FC) [15]	fold change (FC) [16]	IC50 [17]	also measured
CCCCCC(=O)CC(=O)CCc1ccc(O)c(OC)c1	2	≥ 128 mg/L	0.5	128 mg/L (≈ 438 µM)	0.789	8	2	17800	4	0.25	1							
CCCCc1ccc(CCc2ccc(O)c(OC)c2)o1		≥ 128 mg/L	0.19	32 mg/L (≈ 117 µM)	0.778			17200		0.19		16	2	8	4	2		
CCCCCCCC(=O)CCc1ccc(O)c(OC)c1		≥ 128 mg/L	0.5	32 mg/L (≈ 115 µM)	0.793			24600		0.25		4	1	8	4	1	63.6 µM	inhibition [18]: Dose-dependent effect
CCCCCCC[C@H](O)CC(=O)CCc1ccc(O)c(OC)c1		≥ 128 mg/L	1	64 mg/L (≈ 198 µM)	0.795			21900		0.19							83.1 µM	fold change (FC) [19]: 2; fold change (FC) [20]: 2; fold change (FC) [21]: 2; fold change (FC) [22]: 8; fold change (FC) [23]: 2
CCCCC[C@H](O)C[C@H](O)CCc1ccc(O)c(OC)c1	1	≥ 128 mg/L	2	≥ 128 mg/L		2	1		1	1	1							
CCCCC[C@H](O)C[C@@H](O)CCc1ccc(O)c(OC)c1	1	≥ 128 mg/L	2	≥ 128 mg/L		2	1		1	1	1							
CCCCC[C@H](O)CC(=O)CCc1ccc(O)c(OC)c1 [GINGEROL]	1	≥ 128 mg/L	2	≥ 128 mg/L		2	1		1	1	1							
CCCCCCCC(O)CCc1ccc(O)c(OC)c1 (racemic)		128 mg/L (≈ 456 µM)	0.75	32 mg/L (≈ 114 µM)	0.792			24700		0.38		4	2	4	1	2	69.2 µM	
CCCCC[C@H](O)CC(=O)CCc1ccc(OC)c(OC)c1	1	≥ 128 mg/L	2	≥ 128 mg/L	0.746	2	1	11800	1	0.63	1							
